A value given as a limit tells only on which side of the number the result lay.

The species named for one experiment is Rattus norvegicus. In words: Ratio of Ki for adrenergic receptor alpha1 to Ki for 5HT1A receptor in CRL:CD(SD)BR-COBS rat brain.
The next experiment deals with D(1A) dopamine receptor (Rattus norvegicus, UniProt P18901). The experiment can be described thus: Displacement of [3H]SCH23390 from dopamine D1 receptor in CRL:CD(SD)BR-COBS rat brain striatum. A digest of the protocol:
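Striatal membranes were washed (50000g spins, 10 min at 37 °C), then held in 50 mM Tris·HCl pH 7.4 with 10 µM pargyline, 120 mM NaCl, 5 mM KCl, 2 mM CaCl2, 1 mM MgCl2 and 0.1% ascorbic acid. Incubation used 0.4 nM [3H]SCH23390 for 15 min at 25 °C. Nonspecific binding was defined with 10 µM (-)-cis-flupentixol. Filtration was used. Ki is the mean ± SD of three experiments.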

The target of experiment [1] is T1, 5-hydroxytryptamine receptor 1A (Rattus norvegicus, UniProt P19327).
T1 sequence (P19327 whole entry): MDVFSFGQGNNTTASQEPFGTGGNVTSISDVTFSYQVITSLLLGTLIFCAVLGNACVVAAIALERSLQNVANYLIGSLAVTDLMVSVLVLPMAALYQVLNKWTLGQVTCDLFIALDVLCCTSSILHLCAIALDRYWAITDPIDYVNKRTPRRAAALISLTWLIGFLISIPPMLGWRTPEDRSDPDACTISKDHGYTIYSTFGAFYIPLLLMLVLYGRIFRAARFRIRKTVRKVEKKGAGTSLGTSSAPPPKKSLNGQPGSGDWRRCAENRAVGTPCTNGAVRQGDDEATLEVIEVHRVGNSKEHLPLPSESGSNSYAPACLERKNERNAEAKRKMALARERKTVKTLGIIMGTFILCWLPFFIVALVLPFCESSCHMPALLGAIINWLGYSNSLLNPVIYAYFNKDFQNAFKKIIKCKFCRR
In words: Displacement of [3H]8-OH-DPAT from 5HT1A receptor in CRL:CD(SD)BR-COBS rat hippocampus. The experiment is classed as tissue-based. A digest of the protocol:
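Rat hippocampus homogenized in 50 mM Tris·HCl pH 7.4, spun at 50000g, warmed 10 min at 37 °C, washed, then resuspended in 50 mM Tris·HCl pH 7.7 with 10 µM pargyline and 4 mM CaCl2. Incubation used 1 nM [3H]8-OH-DPAT for 30 min at 25 °C. Nonspecific binding was defined with 10 µM 5-HT. Separation was by filtration. Ki is the mean ± SD of three experiments.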

The target in experiment [2] is 5-hydroxytryptamine receptor 2A (Rattus norvegicus, UniProt P14842). The experiment can be described thus: Displacement of [3H]ketanserin from 5HT2A receptor in CRL:CD(SD)BR-COBS rat brain cortex. A digest of the protocol: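 Cortex homogenate was washed, including 10 min at 37 °C, and resuspended in 50 mM Tris·HCl pH 7.7. Incubation used 0.35 nM [3H]ketanserin for 15 min at 37 °C. Nonspecific binding was defined with 1 µM methysergide. Filtration was used. Ki is the mean ± SD of three experiments.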

For another experiment, the target named is D(2) dopamine receptor (Rattus norvegicus, UniProt P61169). In words: Displacement of [3H]spiperone from dopamine D2 receptor in CRL:CD(SD)BR-COBS rat brain striatum.
The nature of experiment [3]: Displacement of [3H]prazosin from adrenergic receptor alpha1 in CRL:CD(SD)BR-COBS rat brain cortex. A digest of the protocol: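 Cortical membranes were washed (50000g, 10 min at 37 °C) and suspended in 50 mM Tris·HCl pH 7.7 with 10 µM pargyline and 0.1% ascorbic acid. Incubation used 0.2 nM [3H]prazosin for 30 min at 25 °C. Nonspecific binding was defined with 3 µM phentolamine. Filtration was used. Ki is the mean ± SD of three experiments.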
(Displacement assays read how much labelled ligand stays bound in the presence of the test substance.)

Experiment [4] addresses T2, 5-hydroxytryptamine receptor 1A (Rattus norvegicus) (UniProt P19327).
T2 sequence (whole entry): T1 sequence (P19327 whole entry)
In words: Agonist activity at 5HT1A receptor in CRL:CD(SD)BR-COBS rat hippocampus assessed as increase in [35S]GTPgammaS binding relative to 5-hydroxytryptamine. In kind it is functional, tissue-based. A digest of the protocol: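 Rat hippocampal membranes (200 µg protein/sample), washed in 50 mM Tris·HCl and resuspended in pH 7.7 Tris with 10 µM pargyline and 4 mM CaCl2. Graded drug concentrations were applied, with 20 min preincubation at 37 °C, then 45 min at 37 °C with 0.1 nM [35S]GTPγS. Nonspecific binding was set with 10 µM GTPγS, followed by GF/B filtration. EC50 and Emax (vs 5-HT) came from curve fitting. Mean ± SD, three experiments.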

Experiment [5] deals with T1, 5-hydroxytryptamine receptor 1A. In words: Agonist activity at 5HT1A receptor in CRL:CD(SD)BR-COBS rat hippocampus assessed as increase in [35S]GTPgammaS binding. In kind it is functional, tissue-based. A digest of the protocol: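 Rat hippocampal membranes (200 µg protein/sample), washed in 50 mM Tris·HCl and resuspended in pH 7.7 Tris with 10 µM pargyline and 4 mM CaCl2. Graded drug concentrations were applied, with 20 min preincubation at 37 °C, then 45 min at 37 °C with 0.1 nM [35S]GTPγS. Nonspecific binding was set with 10 µM GTPγS, followed by GF/B filtration. Mean ± SD, three experiments.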

The target is the same in experiment [6]. The experiment can be described thus: Antagonist activity at 5HT1A receptor in CRL:CD(SD)BR-COBS rat hippocampus assessed as inhibition of 5-hydroxytryptamine-induced increase in [35S]GTPgammaS binding. The experiment is classed as functional, tissue-based. A digest of the protocol: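 Hippocampal membranes (rat, 200 µg protein/sample) were prepared as for 5-HT1A binding. Antagonists were tested at several concentrations with 10 µM 5-HT: 20 min preincubation at 37 °C, then 45 min at 37 °C with 0.1 nM [35S]GTPγS. Nonspecific binding was set with 10 µM GTPγS, followed by filtration. IC50 was fitted and converted to Ki by Cheng–Prusoff. Mean ± SD of three experiments.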
Background: Binding of GTPγS marks nucleotide exchange on a G protein.

D(1A) dopamine receptor, sequence (P18901 whole entry): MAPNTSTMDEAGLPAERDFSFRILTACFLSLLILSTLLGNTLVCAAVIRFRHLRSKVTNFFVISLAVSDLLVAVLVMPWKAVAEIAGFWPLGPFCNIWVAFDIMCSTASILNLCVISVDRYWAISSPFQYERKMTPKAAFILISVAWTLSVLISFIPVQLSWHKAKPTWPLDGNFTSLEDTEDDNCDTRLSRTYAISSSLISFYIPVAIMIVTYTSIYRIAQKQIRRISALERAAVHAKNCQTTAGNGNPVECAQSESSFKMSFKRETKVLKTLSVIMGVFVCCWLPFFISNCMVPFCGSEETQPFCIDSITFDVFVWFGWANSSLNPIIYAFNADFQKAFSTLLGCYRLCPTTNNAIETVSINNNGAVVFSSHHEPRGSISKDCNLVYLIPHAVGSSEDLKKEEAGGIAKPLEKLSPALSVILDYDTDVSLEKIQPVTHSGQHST
5-hydroxytryptamine receptor 2A, sequence (P14842 whole entry): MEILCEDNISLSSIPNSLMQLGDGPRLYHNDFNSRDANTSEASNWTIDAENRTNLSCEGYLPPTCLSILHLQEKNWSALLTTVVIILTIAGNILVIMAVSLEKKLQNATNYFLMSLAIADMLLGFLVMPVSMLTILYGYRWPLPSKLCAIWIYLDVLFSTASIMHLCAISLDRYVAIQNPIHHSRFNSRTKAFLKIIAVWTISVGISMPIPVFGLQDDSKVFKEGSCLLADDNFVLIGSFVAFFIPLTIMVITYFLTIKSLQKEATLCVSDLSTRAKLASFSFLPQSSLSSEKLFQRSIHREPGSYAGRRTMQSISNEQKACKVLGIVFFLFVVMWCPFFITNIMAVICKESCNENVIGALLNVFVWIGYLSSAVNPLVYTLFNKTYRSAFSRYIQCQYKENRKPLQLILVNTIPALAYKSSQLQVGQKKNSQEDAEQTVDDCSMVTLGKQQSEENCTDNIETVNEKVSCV
D(2) dopamine receptor, sequence (P61169 whole entry): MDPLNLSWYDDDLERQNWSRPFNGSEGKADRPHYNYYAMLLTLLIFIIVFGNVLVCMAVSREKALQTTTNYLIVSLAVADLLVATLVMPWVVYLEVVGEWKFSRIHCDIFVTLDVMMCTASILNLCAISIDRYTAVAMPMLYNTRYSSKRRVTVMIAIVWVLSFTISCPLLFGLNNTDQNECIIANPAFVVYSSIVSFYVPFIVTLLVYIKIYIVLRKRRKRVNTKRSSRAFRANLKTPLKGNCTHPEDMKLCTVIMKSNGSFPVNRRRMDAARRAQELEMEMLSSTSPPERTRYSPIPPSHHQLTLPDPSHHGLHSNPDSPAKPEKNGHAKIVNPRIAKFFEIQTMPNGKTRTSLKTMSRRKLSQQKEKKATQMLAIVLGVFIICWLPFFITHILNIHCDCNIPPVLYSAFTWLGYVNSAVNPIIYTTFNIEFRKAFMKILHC

As for `COc1ccccc1N1CCN(CCCCSc2nc3ccccc3s2)CC1`, in the experiment filed under Rattus norvegicus, the Ratio Ki worked out at 61. Further, the Ki – broadly, the dissociation constant of the complex between target and ligand, obtained from inhibition or displacement – on D(1A) dopamine receptor turned out to be 2000 nM; in experiment [1], 0.27 nM; in experiment [2] it was 106 nM; on D(2) dopamine receptor it was 58.3 nM; in [3], 16.6 nM.
With `COc1ccccc1N1CCN(CCCSc2nc3cc(Cl)ccc3s2)CC1`, the Ratio Ki in the experiment filed under Rattus norvegicus amounted to 22. Besides, the results for the Ki in experiment [1] and in experiment [3] were 1 nM and 21.9 nM, respectively.
The corresponding values for `O=[N+]([O-])c1ccccc1N1CCN(CCSc2nc3ccccc3[nH]2)CC1` are 4.8, 95.2 nM and 457 nM.
Consider `O=[N+]([O-])c1ccccc1N1CCN(CCCSc2nc3ccccc3s2)CC1`, for which, in the experiment listed under Rattus norvegicus, the Ratio Ki was found to be 26. The values for the inhibitory constant (Ki) in experiment [1] and in experiment [3] were 9.6 nM and 249 nM, respectively.
Turning to `O=[N+]([O-])c1ccccc1N1CCN(CCSc2nc3ccccc3o2)CC1`, the Ratio Ki in the experiment filed under Rattus norvegicus is 5.87. Further, the Ki in experiment [1] amounted to 326 nM; in experiment [3] it was 1920 nM.
Regarding `CCC1=CC2C(=O)N(N)C(SCCCN3CCN(c4ncccn4)CC3)=NC2S1` (stereo unspecified), the maximal effect (Emax) (commonly the maximal effect, on the per cent scale that the assay sets) in [4] turned out to be 38%. The EC50 (usually the concentration needed to bring the measured effect to its halfway point) in experiment [5] amounted to 1210 nM.
Turning to `COc1ccccc1N1CCN(CCCSc2nc3ccccc3n2C)CC1`, the Ratio Ki in the experiment listed under Rattus norvegicus amounted to 74. Besides, the inhibition constant (Ki) in [1] turned out to be 0.27 nM; in experiment [3], 20 nM.
Consider `COc1ccccc1N1CCN(CCCCCCSc2nc3ccccc3o2)CC1`, for which, in the experiment listed under Rattus norvegicus, the Ratio Ki is 101. In addition, the inhibition constant (Ki) is 1.3 nM in experiment [6]; 922 nM at D(1A) dopamine receptor; 0.52 nM in experiment [1]; 207 nM in experiment [2]; 46.6 nM at D(2) dopamine receptor; 52.5 nM in [3].
`O=C1c2ccccc2S(=O)(=O)N1CCCCN1CCN(c2ncccn2)CC1` [IPSAPIRONE]: the Ratio Ki in the experiment filed under Rattus norvegicus was found to be 36. Also, the affinity in [3], expressed as Ki, was 200 nM.
Consider `COc1ccccc1N1CCN(CCCSc2nc3ccccc3[nH]2)CC1`, for which the Ratio Ki in the experiment listed under Rattus norvegicus is 26. For the same molecule, the results for the inhibition constant Ki in experiment [1] and in [3] were 1 nM and 25.9 nM, respectively.
As to `CCc1cc2c(=O)n(N)c(SCCCN3CCN(c4ccccc4OC)CC3)nc2s1`, the Ki in experiment [6] came to 7.4 nM.
Turning to `COc1ccccc1N1CCN(CCSc2nc3ccccc3[nH]2)CC1`, the Ratio Ki in the experiment filed under Rattus norvegicus was 7.25. For the same molecule, the inhibition constant (Ki) in experiment [1] is 33.1 nM; in [3] it was 240 nM.
The matching figures for `COc1ccccc1N1CCN(CCSc2nc3ccccc3o2)CC1`: 4.11, 67.2 nM and 276 nM.
On to `COc1ccccc1N1CCN(CCCCSc2nc3ccccc3o2)CC1`, for which, in the experiment listed under Rattus norvegicus, the Ratio Ki came out at 830. For the same molecule, the Ki in experiment [6] was 6.6 nM; on D(1A) dopamine receptor, 1600 nM; in experiment [1] it was 0.094 nM; in experiment [2] it was 298 nM; at D(2) dopamine receptor, 37.3 nM; in [3], 78 nM.
As to `COc1ccccc1N1CCN(CCCSc2nc3ccccc3s2)CC1`, the Ratio Ki in the experiment filed under Rattus norvegicus came to 114. In addition, the inhibition constant Ki in experiment [6] was determined as 1.7 nM; at D(1A) dopamine receptor it was 1280 nM; in experiment [1] it was 0.29 nM; in [2], 96.1 nM; on D(2) dopamine receptor it was 25.8 nM; in experiment [3] it was 33.2 nM.
Regarding `O=[N+]([O-])c1ccccc1N1CCN(CCSc2nc3ccccc3s2)CC1`, the Ratio Ki in the experiment filed under Rattus norvegicus was above 5.87. For the same molecule, the inhibition constant Ki in experiment [1] is 1700 nM; in [3], above 10000 nM.
Turning to `O=[N+]([O-])c1ccccc1N1CCN(CCCSc2nc3ccccc3o2)CC1`, in the experiment filed under Rattus norvegicus, the Ratio Ki amounted to 9. Further, the figures for the inhibition constant Ki in experiment [1] and in [3] were 14.1 nM and 127 nM, respectively.
Regarding `COc1ccccc1N1CCN(CCSc2nc3ccccc3s2)CC1`, in the experiment listed under Rattus norvegicus, the Ratio Ki is 6.63. For the same molecule, the inhibition constant (Ki) stood at 31.2 nM in experiment [1] and 207 nM in [3].
Take `c1ccc(N2CCN(CCCSc3nc4ccccc4o3)CC2)nc1`: the Ratio Ki in the experiment listed under Rattus norvegicus came to 61. In addition, the Ki on D(1A) dopamine receptor is above 10000 nM; in experiment [1] it was 1.6 nM; in [2], 174 nM; on D(2) dopamine receptor, 429 nM; in [3] it was 98 nM.
Take `NCCc1c[nH]c2ccc(O)cc12`: the Emax in experiment [4] is 100%.
As to `c1cnc(N2CCN(CCCSc3nc4ccccc4s3)CC2)nc1`, in the experiment listed under Rattus norvegicus, the Ratio Ki stood at 131. The Ki was above 10000 nM on D(1A) dopamine receptor; 2.5 nM in [1]; 183 nM in experiment [2]; 532 nM at D(2) dopamine receptor; 328 nM in [3].
Turning to `c1ccc(N2CCN(CCCSc3nc4ccccc4s3)CC2)nc1`, the Ratio Ki in the experiment listed under Rattus norvegicus came out at 100. For the same molecule, the Ki on D(1A) dopamine receptor turned out to be 5630 nM; in [1], 0.78 nM; in [2] it was 78.8 nM; on D(2) dopamine receptor it was 462 nM; in experiment [3] it was 77.7 nM. Further, in experiment [4], the Emax stood at 33%. Further, the EC50 in experiment [5] was determined as 204 nM.
`c1cnc(N2CCN(CCCSc3nc4ccccc4o3)CC2)nc1`: the Ratio Ki in the experiment listed under Rattus norvegicus is 111. Besides, the Ki in [1] worked out at 14.9 nM; in [3] it was 1650 nM.
Regarding `COc1ccccc1N1CCN(CCCCCCSc2nc3ccccc3s2)CC1`, the Ratio Ki in the experiment listed under Rattus norvegicus is 53. Also, the Ki in experiment [1] is 1.3 nM; in experiment [3] it was 46 nM.
The matching figures for `O=[N+]([O-])c1ccccc1N1CCN(CCCSc2nc3ccccc3[nH]2)CC1`: 4.66, 16.6 nM and 77.4 nM.
The matching figures for `COc1ccccc1N1CCN(CCCSc2nc3cc(Cl)ccc3o2)CC1`: 53, 0.88 nM and 46.7 nM.
Turning to `COc1ccccc1N1CCN(CCCSc2nc3ccccc3o2)CC1`, in the experiment filed under Rattus norvegicus, the Ratio Ki turned out to be 39. The results for the inhibitory constant (Ki) in experiment [1] and in [3] were 0.55 nM and 21.5 nM, respectively.

These data come from ChEMBL document CHEMBL1155805 (J Med Chem, 2008).
